In ChEMBL document CHEMBL1156133, “Losartan-antioxidant hybrids: novel molecules for the prevention of hypertension-induced cardiovascular damage” (J Med Chem, 2009):
The source made the active and inactive calls. The rule behind the calls is not given here.

Legend:
[1] = Antioxidant activity assessed as inhibition of oxidation of chromogen (ABTS) measured per mmol/L of product by total antioxidant assay; type: functional
How it was run: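 Total antioxidant status kit: inhibition of ABTS oxidation by metmyoglobin and hydrogen peroxide, followed at 600 nm absorbance; antioxidant ability proportional to absorbance reduction, expressed as mM. Compounds tested at 1 mmol/L.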

VSMC = experiment: Displacement of [125I]angiotensin II from angiotensin 2 receptor in Wistar rat VSMC cells by gamma-counter; type: cell-based; parameters: concentration or dose not given beside the values
How it was run: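 Rat aortic VSMC (collagenase-derived primary cultures, passages 3-5) resuspended in Tris-glucose-NaCl buffer pH 7.4 at 0.5 μg/μL protein; 125 μg protein incubated 45 min with 0.15 nM 125I-angiotensin II plus compound. Bound separated by centrifugation, pellet washed with cold 0.15 M NaCl, gamma counted; nonspecific binding with 10^-4 M angiotensin II.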

Rattus norvegicus [2] = experiment: Plasma concentration in po dosed Wistar rat assessed as 3-(3,4-Dihydroxy-phenyl)propionic Acid 2-butyl-5-chloro-3-[2'-(2H-tetrazol-5-yl)-biphenyl-4-ylmethyl]-3H-imidazol-4-ylmethylester level after 4 weeks; type: ADME, organism-based; settings: in vivo, 672 h
How it was run: (§1)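 Separate groups of Wistar rats dosed in drinking water for 4 weeks (n = 4-6 per group), then sacrificed and plasma analyzed by HPLC-MS/MS (triple quadrupole, electrospray), isocratic MeOH/water with 0.1% formic acid, 40 °C. Two plasma samples per animal; mean ± SEM.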

[3] = Solubility in water assessed as nonhydrolzed drug level after 2 days; type: physicochemical; settings: read-out: Activity
Rattus norvegicus [4] = experiment: Antihypertensive activity in L-NAME-induced Wistar rat assessed as decrease in blood protein level at 28 mg/kg/day, po for last 4 weeks measured after 8 weeks; type: functional
How it was run: (§2)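 Two-month-old male Wistar rats given L-NAME in drinking water (20 mg/kg/day) for 8 weeks. From week 4, treatment is given daily in drinking water during 12.00–18.00 h, at the dose stated in the line. Ten rats per group. Sacrificed under halothane between 9.00 and 10.00 h. Serum is measured on an automatic analyzer. Mean ± SEM, nonparametric statistics.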

Rattus norvegicus [5] = experiment: Antihypertensive activity in Wistar rat assessed as normalization of L-NAME-induced collagen 1 level in vessel walls at 28 mg/kg/day, po for 4 weeks in presence of losartan; type: functional, organism-based
How it was run: (§3)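 Male Wistar rats on L-NAME in drinking water (20 mg/kg/day) for 8 weeks, treatments in drinking water for the last 4 weeks. Thoracic aorta lysates run on SDS-PAGE and Western blotted for collagen type I, fibronectin or HNE-lysine, with β-tubulin as loading control; ECL detection, densitometry. Expressed as percent of basal; mean ± SEM of 10 experiments.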

Rattus norvegicus [6] = experiment: Antihypertensive activity in L-NAME-induced Wistar rat assessed as decrease in blood cholesterol level at 28 mg/kg/day, po for last 4 weeks measured after 8 weeks; type: functional; how it was run: as §2
Rattus norvegicus [7] = experiment: Antihypertensive activity in Wistar rat assessed as normalization of L-NAME-induced heart weight at 28 mg/kg/day, po for 4 weeks in presence of L-NAME; type: functional, organism-based
How it was run: (§4)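 L-NAME (20 mg/kg/day, drinking water, 8 weeks) hypertensive two-month-old male Wistar rats; treatments in drinking water daily for the last 4 weeks. Systolic pressure by tail-cuff in conscious animals. At sacrifice heart weighed (corrected to body weight); aortic rings from descending thoracic aorta, formaldehyde-flushed, media thickness by planimetry. Mean ± SEM of 10 rats.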

Rattus norvegicus [8] = experiment: Antihypertensive activity in L-NAME-induced Wistar rat assessed as decrease in blood triglyceride level at 28 mg/kg/day, po for last 4 weeks measured after 8 weeks; type: functional; how it was run: as §2
Rattus norvegicus [9] = experiment: Antihypertensive activity in Wistar rat assessed as normalization of L-NAME-induced heart weight at 20 mg/kg/day, po for 4 weeks in presence of L-NAME; type: functional, organism-based; settings: 28 mg/kg, in the assay text read “28 mg/kg/day” for “20 mg/kg/day”; how it was run: as §4
Rattus norvegicus [10] = experiment: Plasma concentration in po dosed Wistar rat assessed as EXP-3174 level after 4 weeks; type: ADME, organism-based; settings: in vivo, 672 h; how it was run: as §1
Rattus norvegicus [11] = experiment: Antihypertensive activity in L-NAME-induced Wistar rat assessed as decrease in blood calcium level at 28 mg/kg/day, po for last 4 weeks measured after 8 weeks; type: functional; how it was run: as §2
Rattus norvegicus [12] = experiment: Antihypertensive activity in Wistar rat assessed as normalization of L-NAME-induced HNE-lysine accumulation in vessel walls at 28 mg/kg/day, po for 4 weeks in presence of losartan; type: functional, organism-based; how it was run: as §3
Rattus norvegicus [13] = experiment: Antihypertensive activity in L-NAME-induced Wistar rat assessed as decrease in blood urea level at 28 mg/kg/day, po for last 4 weeks measured after 8 weeks; type: functional; how it was run: as §2
Rattus norvegicus [14] = experiment: Antihypertensive activity in L-NAME-induced Wistar rat assessed as decrease in blood LDH level at 28 mg/kg/day, po for last 4 weeks measured after 8 weeks; type: functional; how it was run: as §2
Rattus norvegicus [15] = experiment: Plasma concentration in po dosed Wistar rat assessed as losartan level after 4 weeks; type: ADME, organism-based; settings: in vivo, 672 h; how it was run: as §1
Rattus norvegicus [16] = experiment: Antihypertensive activity in L-NAME-induced Wistar rat assessed as decrease in blood Na+ level at 28 mg/kg/day, po for last 4 weeks measured after 8 weeks; type: functional; how it was run: as §2
Rattus norvegicus [17] = experiment: Antihypertensive activity in Wistar rat assessed as normalization of L-NAME-induced fibronectin content in vessel walls at 28 mg/kg/day, po for 4 weeks in presence of losartan; type: functional, organism-based; how it was run: as §3
Rattus norvegicus [18] = experiment: Antihypertensive activity in Wistar rat assessed as normalization of L-NAME-induced aorta thickness at 10 mg/kg/day, po for 4 weeks; type: functional, organism-based; how it was run: as §4
Rattus norvegicus [19] = experiment: Antihypertensive activity in Wistar rat assessed as normalization of L-NAME-induced systolic blood pressure at 28 mg/kg/day, po for 4 weeks; type: functional, organism-based; settings: Artery; how it was run: as §4
Rattus norvegicus [20] = experiment: Antihypertensive activity in L-NAME-induced Wistar rat assessed as decrease in blood […] level at 28 mg/kg/day, po for last 4 weeks measured after 8 weeks; type: functional; how it was run: as §2
Rattus norvegicus [21] = experiment: Antihypertensive activity in L-NAME-induced Wistar rat assessed as decrease in blood ALT level at 28 mg/kg/day, po for last 4 weeks measured after 8 weeks; type: functional; how it was run: as §2
Rattus norvegicus [22] = experiment: Antihypertensive activity in L-NAME-induced Wistar rat assessed as decrease in blood AST level at 28 mg/kg/day, po for last 4 weeks measured after 8 weeks; type: functional; how it was run: as §2
Rattus norvegicus [23] = experiment: Antihypertensive activity in L-NAME-induced Wistar rat assessed as decrease in blood glucose level at 28 mg/kg/day, po for last 4 weeks measured after 8 weeks; type: functional; how it was run: as §2
Rattus norvegicus [24] = experiment: Antihypertensive activity in L-NAME-induced Wistar rat assessed as decrease in blood creatinine level at 28 mg/kg/day, po for last 4 weeks measured after 8 weeks; type: functional; how it was run: as §2

`CCCCc1ncc(COC(=O)C2(C)CCc3c(C)c(O)c(C)c(C)c3O2)n1Cc1ccc(-c2ccccc2-c2nnn[nH]2)cc1` (stereo not drawn) showed an Activity [1] of 0.27 mmol/L and an Activity (VSMC) of 65%.
`CCCCc1ncc(COC(=O)Cc2cc(C(C)(C)C)c(O)c(C(C)(C)C)c2)n1Cc1ccc(-c2ccccc2-c2nnn[nH]2)cc1` gave an Activity [1] of 0.24 mmol/L and an Activity (VSMC) of 77%.
With `CCCCc1nc(Cl)c(COC(=O)Cc2cc(C(C)(C)C)c(O)c(C(C)(C)C)c2)n1Cc1ccc(-c2ccccc2-c2nnn[nH]2)cc1` the Activity [1] was 0.16 mmol/L and the Activity (VSMC) was 65%.
In the case of `CCCCc1nc(Cl)c(COC(=O)CCc2ccc(O)c(O)c2)n1Cc1ccc(-c2ccccc2-c2nnn[nH]2)cc1`, the concentration (Rattus norvegicus [2]) is reported as 171 nM, the remaining at 48 h [3] is reported as 95.9% and the Activity (Rattus norvegicus [4]) is reported as 4.5 g/dL. For the same compound, the Activity (Rattus norvegicus [5]) was “Active”, the Activity (Rattus norvegicus [6]) was 52 mg/dL and the Activity [1] was 0.31 mmol/L. For the same compound, the Activity (Rattus norvegicus [7]) was “Active”, the Activity (Rattus norvegicus [8]) was 52 mg/dL and the Activity (Rattus norvegicus [9]) was “Active”. For the same compound, the concentration (Rattus norvegicus [10]) was 13 nM, the Activity (Rattus norvegicus [11]) was 8.6 mg/dL and the Activity (Rattus norvegicus [12]) was “Active”. It also gave an Activity (Rattus norvegicus [13]) of 24 mg/dL, an Activity (Rattus norvegicus [14]) of 561 IU/L and a concentration (Rattus norvegicus [15]) of 8 nM. The Activity (Rattus norvegicus [16]) was 151 mmol/L, the Activity (Rattus norvegicus [17]) was “Active” and the Activity (Rattus norvegicus [18]) was “inactive”. For the same compound, the Activity (Rattus norvegicus [19]) was “Active”, the Activity (Rattus norvegicus [20]) was 4.6 mmol/L and the Activity (Rattus norvegicus [21]) was 24 IU/L. For the same compound, the Activity (Rattus norvegicus [22]) was 83 IU/L, the Activity (Rattus norvegicus [23]) was 154 mg/dL and the Activity (VSMC) was 59%. The Activity (Rattus norvegicus [24]) was 0.42 mg/dL.
`CCCCc1nc(Cl)c(CO)n1Cc1ccc(-c2ccccc2-c2nn[nH]n2)cc1` [LOSARTAN] showed a concentration (Rattus norvegicus [10]) of 39 nM and a concentration (Rattus norvegicus [15]) of 24.4 nM.
